According to ChEMBL document CHEMBL1821569, “Synthesis of novel 1,2,5-trisubstituted benzimidazoles as potential antitumor agents” (2011):

Experiments:
Format in all cases: functional
[1] = system: COLO 205; assay: Antitumor activity against human COLO205 cells after 48 hrs by SRB assay; details: COLO 205, 48 h
In short: (§1)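 NCI 60-cell-line secondary screen. Cells were exposed continuously to drug for 48 h at five concentration levels (100, 10, 1.0, 0.1 and 0.01). Growth was estimated by sulforhodamine B protein staining. GI50 is the concentration giving a 50% reduction in net protein increase versus untreated control cells over the incubation. TGI (total growth inhibition) and LC50 (50% cell kill) were also derived.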

[2] = system: OVCAR-3; assay: Antitumor activity against human OVCAR3 cells after 48 hrs by SRB assay; details: OVCAR-3, 48 h; in short: as §1
[3] = system: HL-60(TB); assay: Antitumor activity against human HL-60(TB) cells after 48 hrs by SRB assay; details: HL-60, 48 h
In short: (§2)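 NCI 60-cell-line secondary screen: continuous drug exposure for 48 h at five concentration levels (100, 10, 1.0, 0.1 and 0.01). Cell growth was estimated by sulforhodamine B (SRB) protein staining. GI50 is the concentration giving a 50% reduction in net protein increase relative to untreated control cells during the incubation. TGI and LC50 were derived from the same data.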

[4] = system: ACHN; assay: Antitumor activity against human ACHN cells after 48 hrs by SRB assay; in short: as §1
[5] = system: MDA-MB-468; assay: Antitumor activity against human MDA-MB-468 cells after 48 hrs by SRB assay; details: MDA-MB-468, 48 h; in short: as §1
[6] = system: IGROV-1; assay: Antitumor activity against human IGROV1 cells after 48 hrs by SRB assay; details: IGROV-1, 48 h; in short: as §1
[7] = system: A549; assay: Antitumor activity against human A549 cells after 48 hrs by SRB assay; details: A549, 48 h; in short: as §1
[8] = system: SNB-19; assay: Antitumor activity against human SNB19 cells after 48 hrs by SRB assay; details: SNB-19, 48 h; in short: as §1
[9] = system: SF-295; assay: Antitumor activity against human SF295 cells after 48 hrs by SRB assay; details: SF-295, 48 h; in short: as §1
[10] = system: UACC-62; assay: Antitumor activity against human UACC62 cells after 48 hrs by SRB assay; details: UACC-62, 48 h
In short: (§3)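 NCI 60-cell-line secondary screen. Continuous 48 h exposure at five concentration levels. Cell growth estimated by sulforhodamine B protein staining. GI50 taken as the concentration giving 50% reduction in net protein increase relative to untreated control cells over the incubation. TGI (total growth inhibition) and LC50 (50% cell kill) were also derived.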

[11] = Antitumor activity against human Hs 578T cells after 48 hrs by SRB assay; in short: as §1
[12] = system: RXF 393; assay: Antitumor activity against human RXF393 cells after 48 hrs by SRB assay; details: RXF 393, 48 h; in short: as §1
[13] = system: SK-MEL-2; assay: Antitumor activity against human SK-MEL-2 cells after 48 hrs by SRB assay; details: SK-MEL-2, 48 h; in short: as §1
[14] = system: M14; assay: Antitumor activity against human M14 cells after 48 hrs by SRB assay; details: M14, 48 h; in short: as §1
[15] = system: HCC 2998; assay: Antitumor activity against human HCC2998 cells after 48 hrs by SRB assay; details: HCC 2998, 48 h; in short: as §2
[16] = system: EKVX; assay: Antitumor activity against human EKVX cells after 48 hrs by SRB assay; in short: as §1
[17] = system: KM12; assay: Antitumor activity against human KM12 cells after 48 hrs by SRB assay; details: KM12, 48 h; in short: as §1
[18] = system: SR; assay: Antitumor activity against human SR cells after 48 hrs by SRB assay; in short: as §3
[19] = system: OVCAR-8; assay: Antitumor activity against human OVCAR8 cells after 48 hrs by SRB assay; details: OVCAR-8, 48 h; in short: as §1
[20] = system: BT-549; assay: Antitumor activity against human BT549 cells after 48 hrs by SRB assay; details: BT-549, 48 h; in short: as §1
[21] = system: NCI/ADR-RES; assay: Antitumor activity against human NCI/ADR-RES cells after 48 hrs by SRB assay; in short: as §1
[22] = system: NCI-H23; assay: Antitumor activity against human NCI-H23 cells after 48 hrs by SRB assay; details: NCI-H23, 48 h; in short: as §1
[23] = system: DU-145; assay: Antitumor activity against human DU145 cells after 48 hrs by SRB assay; details: DU-145, 48 h; in short: as §1
[24] = system: Malme-3M; assay: Antitumor activity against human MALME-3M cells after 48 hrs by SRB assay; in short: as §1
[25] = system: SF-539; assay: Antitumor activity against human SF539 cells after 48 hrs by SRB assay; details: SF-539, 48 h; in short: as §1
[26] = system: CAKI-1; assay: Antitumor activity against human Caki1 cells after 48 hrs by SRB assay; details: CAKI-1, 48 h; in short: as §1
[27] = system: 786-0; assay: Antitumor activity against human 786-0 cells after 48 hrs by SRB assay; details: 786-0, 48 h; in short: as §1
[28] = system: HT-29; assay: Antitumor activity against human HT-29 cells after 48 hrs by SRB assay; details: HT-29, 48 h; in short: as §1
[29] = system: SK-OV-3; assay: Antitumor activity against human SKOV3 cells after 48 hrs by SRB assay; details: SK-OV-3, 48 h; in short: as §1
[30] = system: NCI-H226; assay: Antitumor activity against human NCI-H226 cells after 48 hrs by SRB assay; details: NCI-H226, 48 h; in short: as §1
[31] = read-out: LC50 (the source's name)

## COC(=O)c1ccc2c(c1)nc(-c1ccc(Cl)cc1)n2-c1cc(C(C)(C)C)[nH]n1
[1]
  GI50: 2.29 µM
  TGI: 6.04 µM
[1]; [31]
  CC50: 0.463 µM
[2]
  GI50: 2.35 µM
  TGI: 6.13 µM
[2]; [31]
  CC50: 0.915 µM
[3]
  GI50: 4.03 µM
  LC50: > 100 µM
  TGI: 11.2 µM
[4]
  GI50: 3 µM
  TGI: 9.34 µM
[4]; [31]
  CC50: > 100 µM
[5]
  GI50: 2.4 µM
  TGI: 7.98 µM
[5]; [31]
  CC50: > 100 µM
[6]
  GI50: 3.64 µM
  TGI: 25 µM
[6]; [31]
  CC50: > 100 µM
[7]
  GI50: 4.03 µM
  TGI: 94.5 µM
[7]; [31]
  CC50: > 100 µM
[8]
  GI50: 4.31 µM
  TGI: > 100 µM
[8]; [31]
  CC50: > 100 µM
[9]
  GI50: 2.48 µM
  TGI: 8.98 µM
[9]; [31]
  CC50: > 100 µM
[10]
  GI50: 2.01 µM
  TGI: 7.78 µM
[10]; [31]
  CC50: 0.463 µM
[11]
  GI50: 1.72 µM
  TGI: 7.86 µM
[11]; [31]
  CC50: > 100 µM
[12]
  GI50: 1.57 µM
  TGI: 5.77 µM
[12]; [31]
  CC50: 0.569 µM
[13]
  GI50: 3.89 µM
  TGI: 18.1 µM
[13]; [31]
  CC50: > 100 µM
[14]
  GI50: 2.9 µM
  TGI: 8.22 µM
[14]; [31]
  CC50: 0.758 µM
[15]
  GI50: 3.9 µM
  TGI: 19.8 µM
[15]; [31]
  CC50: > 100 µM
[16]
  GI50: 3.06 µM
  LC50 (50% cell kill): > 100 µM
  TGI: > 100 µM
[17]
  GI50: 2.12 µM
  TGI: 6.07 µM
[17]; [31]
  CC50: > 100 µM
[18]
  GI50: 3.23 µM
  TGI: > 100 µM
[18]; [31]
  CC50: > 100 µM
[19]
  GI50: 7.33 µM
  TGI: 58.2 µM
[19]; [31]
  CC50: > 100 µM
[20]
  GI50: 3.35 µM
  TGI: 11.2 µM
[20]; [31]
  CC50: 0.595 µM
[21]
  GI50: 2.72 µM
  TGI: 7.35 µM
[21]; [31]
  CC50: > 100 µM
[22]
  GI50: 3.42 µM
  LC50 (50% cell kill): > 100 µM
  TGI: 36 µM
[23]
  GI50: 3.7 µM
  TGI: 25.8 µM
[23]; [31]
  CC50: > 100 µM
[24]
  GI50: 3.25 µM
  TGI: 15.6 µM
[24]; [31]
  CC50: > 100 µM
[25]
  GI50: 2.54 µM
  TGI: 8.95 µM
[25]; [31]
  CC50: 0.521 µM
[26]
  GI50: 2.25 µM
  TGI: 12.8 µM
[26]; [31]
  CC50: > 100 µM
[27]
  GI50: 3.62 µM
  TGI: 32 µM
[27]; [31]
  CC50: > 100 µM
[28]
  GI50: 3.65 µM
  LC50 (50% cell kill): > 100 µM
  TGI: 15.4 µM
[29]
  GI50: 3.71 µM
  TGI: 31 µM
[29]; [31]
  CC50: > 100 µM
[30]
  GI50: 4.09 µM
  LC50 (50% cell kill): > 100 µM
  TGI: 44 µM
